Measurements from ChEMBL document CHEMBL4152215, “Anti-leishmanial click modifiable thiosemicarbazones: Design, synthesis, biological evaluation and in silico studies” (Eur J Med Chem, 2018).

Assays:
Leishmania major [1] = assay: Antileishmanial activity against axenic amastigote form of Leishmania major assessed as parasite growth inhibition after 72 hrs by resazurin dye based assay; assay type: functional, organism-based
Procedure, shortened: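 Axenic L. major amastigotes, generated in RPMI-1640 with 10% heat-inactivated FCS, penicillin/streptomycin and L-glutamine, seeded at 2 x 10³ cells/ml onto serially diluted compound (0.04-10 final). Held at 31°C, 5% CO₂, humidified, for 72 h. Resazurin added at 68 h and read at 72 h (ex 530/em 590 nm). IC50 from sigmoidal dose-response curves; mean ± SEM, triplicate experiments in duplicate.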

Leishmania major [2] = assay: Antileishmanial activity against promastigote form of Leishmania major assessed as parasite growth inhibition after 48 hrs by alamar blue assay; assay type: functional, organism-based
Leishmania major [3] = assay: Potency index, ratio of miltefosine IC50 to compound IC50 for antileishmanial activity axenic amastigote form of Leishmania major; assay type: functional
Mus musculus [4] = assay: Acute toxicity in mouse assessed as effect on lung morphology at 125 mg/kg, po administered via gavage measured after 24 hrs and followed up to 7 days by histopathological analysis; assay type: organism-based; settings: in vivo
Procedure, shortened: (§1)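 Male mice (25-30 g), six per group, fasted overnight and weighed before dosing. Compound suspended in aqueous 1% gum acacia and given by oral gavage in ascending doses of 25, 50, 75, 100 and 125 mg/kg/day (groups I-V). Vehicle group received gum acacia at up to 1 mL/100 g. Mortality recorded at 24 h and followed for seven days. Spleen, lung, liver and kidney examined.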

Leishmania major [5] = assay: Potency index, ratio of miltefosine IC50 to compound IC50 for antileishmanial activity promastigote form of Leishmania major; assay type: functional
Leishmania major [6] = assay: Antileishmanial activity against Leishmania major assessed as parasite survival at 0.16 uM after 48 hrs in presence of 20 uM folic acid relative to control; assay type: functional
Procedure, shortened: (§2)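 L. major promastigotes in log phase (10⁶ parasites) pre-incubated with folic or folinic acid (20 or 100 µM), washed, resuspended in PBS for 1 h at room temperature, then returned to culture medium in 24-well plates. Compounds added at the fixed concentration, with trimethoprim at 100 µM. Incubated 48 h; living parasites counted per mL against untreated control wells.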

Leishmania major [7] = assay: Antileishmanial activity against Leishmania major assessed as parasite survival at 0.16 uM after 48 hrs in presence of 100 uM folic acid relative to control; assay type: functional; procedure, shortened: as §2
Leishmania major [8] = assay: Antileishmanial activity against Leishmania major assessed as parasite survival at 0.16 uM after 48 hrs relative to control; assay type: functional; procedure, shortened: as §2
Mus musculus [9] = assay: Acute toxicity in mouse assessed as effect on kidney morphology at 125 mg/kg, po administered via gavage measured after 24 hrs and followed up to 7 days by histopathological analysis; assay type: organism-based; settings: in vivo; procedure, shortened: as §1
Mus musculus [10] = assay: Acute toxicity in mouse assessed as effect on spleen morphology at 75 mg/kg, ip measured up to 7 days by histopathological analysis; assay type: organism-based; settings: in vivo, 168 h
Procedure, shortened: (§3)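 Groups of six mice dosed by intraperitoneal injection at 5, 10, 25, 50 and 75 mg/kg, with propylene glycol as vehicle and control. Spleen, lung, liver and kidney taken from the 75 mg/kg animals and examined for texture.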

Mus musculus [11] = assay: Acute toxicity in mouse assessed as effect on body weight at 25 to 125 mg/kg/day, po administered via gavage measured during 3 days post dose; assay type: organism-based; settings: in vivo, 72 h; procedure, shortened: as §1
[12] = Cytotoxicity against African green monkey Vero cells assessed as reduction in cell viability after 72 hrs by crystal violet staining based assay; settings: chlorocebus sabaeus
Procedure, shortened: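 Vero cells seeded at 1×10^5 cells/well in MEM with 5% heat-inactivated FBS. Viability by crystal violet staining; CC50 from concentration-response. At least 3 separate experiments, each in duplicate.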

Mus musculus [13] = assay: Acute toxicity in mouse assessed as effect on spleen morphology at 125 mg/kg, po administered via gavage measured after 24 hrs and followed up to 7 days by histopathological analysis; assay type: organism-based; settings: in vivo; procedure, shortened: as §1
Mus musculus [14] = assay: Acute toxicity in mouse assessed as effect on liver morphology at 125 mg/kg, po administered via gavage measured after 24 hrs and followed up to 7 days by histopathological analysis; assay type: organism-based; settings: in vivo; procedure, shortened: as §1
Mus musculus [15] = assay: Acute toxicity in mouse assessed as effect on survival up to 75 mg/kg dosed via parenteral route measured up to 7 days; assay type: organism-based; settings: in vivo, 168 h; procedure, shortened: as §3
Mus musculus [16] = assay: Acute toxicity in mouse assessed as effect on liver morphology at 75 mg/kg, ip measured up to 7 days by histopathological analysis; assay type: organism-based; settings: in vivo, 168 h; procedure, shortened: as §3
Mus musculus [17] = assay: Acute toxicity in mouse assessed as effect on lung morphology at 75 mg/kg, ip measured up to 7 days by histopathological analysis; assay type: organism-based; settings: in vivo, 168 h; procedure, shortened: as §3
Mus musculus [18] = assay: Acute toxicity in mouse up to 125 mg/kg/day, po administered via gavage measured after 24 hrs and followed up to 7 days; assay type: organism-based; settings: in vivo; procedure, shortened: as §1
Mus musculus [19] = assay: Acute toxicity in mouse assessed as induction of death at 25 to 125 mg/kg/day, po administered via gavage measured during 3 days post dose; assay type: organism-based; settings: in vivo, 72 h; procedure, shortened: as §1
Leishmania major [20] = assay: Antileishmanial activity against Leishmania major assessed as parasite survival at 0.16 uM after 48 hrs in presence of 20 uM folinic acid relative to control; assay type: functional; procedure, shortened: as §2
Mus musculus [21] = assay: Acute toxicity in mouse assessed as effect on kidney morphology at 75 mg/kg, ip measured up to 7 days by histopathological analysis; assay type: organism-based; settings: in vivo, 168 h; procedure, shortened: as §3
Leishmania major [22] = assay: Antileishmanial activity against Leishmania major assessed as parasite survival at 0.16 uM after 48 hrs in presence of 100 uM folinic acid relative to control; assay type: functional; procedure, shortened: as §2
[23] = Selectivity index, ratio of CC50 African green monkey Vero cells to IC50 for promastigote form of Leishmania major; assay type: toxicity; settings: Vero cells versus Leishmania major promastigotes, read-out: Ratio CC50/IC50
Procedure, shortened: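 Selectivity index calculated as Vero CC50 (72 h crystal violet) divided by promastigote IC50.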

Leishmania major [24] = assay: Antileishmanial activity against Leishmania major assessed as parasite survival at 0.25 uM after 48 hrs relative to control; assay type: functional; procedure, shortened: as §2
Leishmania major [25] = assay: Antileishmanial activity against Leishmania major assessed as parasite survival at 0.25 uM after 48 hrs in presence of 20 uM folic acid relative to control; assay type: functional; procedure, shortened: as §2
Leishmania major [26] = assay: Antileishmanial activity against Leishmania major assessed as parasite survival at 0.25 uM after 48 hrs in presence of 20 uM folinic acid relative to control; assay type: functional; procedure, shortened: as §2
Leishmania major [27] = assay: Antileishmanial activity against Leishmania major assessed as parasite survival at 0.25 uM after 48 hrs in presence of 100 uM folic acid relative to control; assay type: functional; procedure, shortened: as §2
Leishmania major [28] = assay: Antileishmanial activity against Leishmania major assessed as parasite survival at 0.25 uM after 48 hrs in presence of 100 uM folinic acid relative to control; assay type: functional; procedure, shortened: as §2

## COc1ccc(/C=N/NC(N)=S)cc1OCc1cn(-c2ccc(S(N)(=O)=O)cc2)nn1
Leishmania major [1]
  IC50: 4.35 µM
Leishmania major [2]
  IC50: 4.38 µM

## CCCCCCCCCCCCCCCCOP(=O)([O-])OCC[N+](C)(C)C [MILTEFOSINE]
Leishmania major [1]
  IC50: 8.09 µM

## C/C(=N/NC(N)=S)c1ccc(OCc2cn(-c3ccc(S(N)(=O)=O)cc3)nn2)cc1
Leishmania major [1]
  IC50: 8.26 µM
Leishmania major [2]
  IC50: 6.79 µM

## C/C(=N/NC(N)=S)c1ccc(OCc2cn(CC(=O)c3ccc(Br)cc3)nn2)cc1
Leishmania major [3]
  Ratio IC50: 8
Mus musculus [4]
  Activity: Non-Toxic
Leishmania major [5]
  Ratio IC50: 55.6
Leishmania major [6]
  Activity: 91%
Leishmania major [7]
  Activity: 99%
Leishmania major [1]
  IC50: 1 µM
Leishmania major [8]
  Activity: 23%
Mus musculus [9]
  Activity: Non-Toxic
Mus musculus [10]
  Activity: Non-Toxic
Leishmania major [2]
  IC50: 0.14 µM
Mus musculus [11]
  Activity: Non-Toxic
[12]
  CC50 at 72 h: 509 µM
Mus musculus [13]
  Activity: Non-Toxic
Mus musculus [14]
  Activity: Non-Toxic
Mus musculus [15]
  Activity: Non-Toxic
Mus musculus [16]
  Activity: Non-Toxic
Mus musculus [17]
  Activity: Non-Toxic
Mus musculus [18]
  Activity: Non-Toxic
Mus musculus [19]
  Activity: Non-Toxic
Leishmania major [20]
  Activity: 90%
Mus musculus [21]
  Activity: Non-Toxic
Leishmania major [22]
  Activity: 99%
[23]
  selectivity ratio: 3630

## COc1ccc(/C=N/NC(N)=S)cc1OCc1cn(CC(=O)c2ccc(F)cc2)nn1
Leishmania major [1]
  IC50: 4.83 µM
Leishmania major [2]
  IC50: 2.52 µM

## COc1cc(/C=N/NC(N)=S)ccc1OCc1cn(CC(=O)c2ccc(F)cc2)nn1
Leishmania major [1]
  IC50: 6.46 µM
Leishmania major [2]
  IC50: 6.93 µM

## COc1ccc(/C=N\NC(N)=S)cc1OCc1cn(CC(=O)c2ccc(Cl)cc2)nn1
Leishmania major [3]
  Ratio IC50: 5
Leishmania major [1]
  IC50: 1.69 µM
Leishmania major [2]
  IC50: 0.798 µM

## COc1cc(/C=N\NC(N)=S)ccc1OCc1cn(CC(=O)c2ccccc2)nn1
Leishmania major [1]
  IC50: 5.39 µM
Leishmania major [2]
  IC50: 4.87 µM

## COc1cc(/C=N/NC(N)=S)ccc1OCc1cn(-c2ccc(C(=O)O)cc2)nn1
Leishmania major [1]
  IC50: 5.6 µM
Leishmania major [2]
  IC50: 5.74 µM

## COc1ccc(/C=N/NC(N)=S)cc1OCc1cn(-c2ccc(C(=O)O)cc2)nn1
Leishmania major [1]
  IC50: 4.78 µM
Leishmania major [2]
  IC50: 5 µM

## COc1ccc(/C=N\NC(N)=S)cc1OCc1cn(CC(=O)c2ccc(Br)cc2)nn1
Leishmania major [1]
  IC50: 4.48 µM
Leishmania major [2]
  IC50: 5.69 µM

## COc1ccc(/C=N\NC(N)=S)cc1OCc1cn(CC(=O)c2ccccc2)nn1
Leishmania major [1]
  IC50: 4.38 µM
Leishmania major [2]
  IC50: 4.4 µM

## COc1cc(/C=N/NC(N)=S)ccc1OCc1cn(CC(=O)c2ccc(C)cc2)nn1
Leishmania major [1]
  IC50: 4.97 µM
Leishmania major [2]
  IC50: 4.82 µM

## C/C(=N/NC(N)=S)c1ccc(OCc2cn(-c3ccc(C(=O)O)cc3)nn2)cc1
Leishmania major [1]
  IC50: 6.04 µM
Leishmania major [2]
  IC50: 7.41 µM

## COc1cc(/C=N\NC(N)=S)ccc1OCc1cn(CC(=O)c2ccc(Cl)cc2)nn1
Leishmania major [1]
  IC50: 5.4 µM
Leishmania major [2]
  IC50: 4.76 µM

## C#CCOc1ccc(/C=N/NC(N)=S)cc1OC
Leishmania major [3]
  Ratio IC50: 6
Mus musculus [4]
  Activity: Non-Toxic
Leishmania major [24]
  Activity: 25%
Leishmania major [1]
  IC50: 1.4 µM
Mus musculus [9]
  Activity: Non-Toxic
Leishmania major [25]
  Activity: 89%
Mus musculus [10]
  Activity: Non-Toxic
Leishmania major [2]
  IC50: 0.227 µM
Mus musculus [11]
  Activity: Non-Toxic
[12]
  CC50 at 72 h: 828 µM
Leishmania major [26]
  Activity: 90%
Leishmania major [27]
  Activity: 97%
Mus musculus [13]
  Activity: Non-Toxic
Mus musculus [14]
  Activity: Non-Toxic
Mus musculus [15]
  Activity: Non-Toxic
Mus musculus [16]
  Activity: Non-Toxic
Leishmania major [28]
  Activity: 98%
Mus musculus [17]
  Activity: Non-Toxic
Mus musculus [18]
  Activity: Non-Toxic
Mus musculus [19]
  Activity: Non-Toxic
Mus musculus [21]
  Activity: Non-Toxic
[23]
  selectivity ratio: 3640

## COc1cc(/C=N\NC(N)=S)ccc1OCc1cn(CC(=O)c2ccc(Br)cc2)nn1
Leishmania major [1]
  IC50: 5.1 µM
Leishmania major [2]
  IC50: 3.97 µM

## COc1ccc(/C=N/NC(N)=S)cc1OCc1cn(CC(=O)c2ccc(C)cc2)nn1
Leishmania major [3]
  Ratio IC50: 4
Leishmania major [1]
  IC50: 2.18 µM
Leishmania major [2]
  IC50: 0.99 µM
